Laboratory results: ChEMBL document CHEMBL4513216, “Probing the Open Global Health Chemical Diversity Library for Multistage-Active Starting Points for Next-Generation Antimalarials” (ACS Infect Dis, 2020)

assay: Toxicity liver stage against HepG2, at 10uM; type: cell-based; set-up: test concentration 10 uM, cell line HepG2-A16-CD81EGFP; conditions: human, HepG2-A16-CD81EGFP cells; read-out: INHIBITION
Method in brief: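 Uninfected HepG2-A16-CD81EGFP cells, 3 × 10^3 per well, 1536-well, plated on prespotted compound at 10 μM final, parasite-free screening media added to match infected plates; puromycin 10 μM positive, DMSO 0.5% negative; run in parallel with 48 h PbLuc assay at 37 °C, 5% CO2; viability by CellTiter-Glo luminescence, normalized to controls.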

SMILES	cytotoxicity at 10 µM
CN(C)[C@H]1C[C@@H](Cc2cc(CO)on2)C1(C)C	0.994%
COCCN1C(=O)CO[C@H]2CN(Cc3ccccc3OC)C[C@H]21	-1.52%
O=C1NC[C@H]2CN(Cc3ccccn3)CCN12	-2.4%
CNC(=O)c1csc(-c2cccnc2)n1	3.19%
CC(C)(O)CN1CCC(=O)N(Cc2ccco2)Cc2cc(F)ccc21	-3.66%
O=C(COc1coc(CN2CCCCC2)cc1=O)Nc1cccc(Cl)c1	-1.89%
CCc1ccc(S(=O)(=O)Nc2cnc(N3CCOCC3)nc2)cc1	-7.72%
O=S(=O)(Nc1cnc(N2CCOCC2)nc1)c1ccc(C(F)(F)F)cc1	-2.73%
O=C(CN1CCC(c2nnc(C(F)(F)F)o2)CC1)Nc1cccnc1	-2.46%
Cn1cc(S(=O)(=O)NCc2ccsc2)cn1	0.978%
O=C(NC1CCC1)C1CCC2(CN(C(=O)c3ccno3)C2)O1 (configuration not stated)	-134%
N#Cc1cccc(C(=O)N2CCn3c(Cn4cncn4)cnc3C2)c1	7.42%
CSc1ccc(C2CC(=O)Nc3c2c(=O)[nH]c2ncnn32)cc1 (configuration not stated)	-8.22%
O=C([C@H]1COC[C@H]2CN(Cc3ccco3)C[C@H]21)N1CCCO1	-8.79%
Cc1nn(C)c2c(N(C)Cc3cccs3)nc(C3CC3)nc12	-126%
Cc1cccc2c1cnn2CCCNC(=O)c1cnn(C)c1	6.75%
Cc1cc(N2CCC(O)(CN(C)C(=O)CCN)C2)c2cnccc2n1 (configuration not stated)	-2.06%
Cc1nc(NCCN2CCCC2=O)cc(C2CN(C)CCO2)n1 (configuration not stated)	-10.5%
Cc1noc(C2(C)CCN(C(=O)C(C)C)CC2)n1	-5.14%
COCCN1CC(c2cc(O)nc(NC(C)C)n2)CC1=O (configuration not stated)	-39.7%
Cc1ccc(Br)cc1NC(=O)NCC(O)CO (configuration not stated)	12.9%
CC(=O)c1ccc(N2CCN(C(=O)NC(C)c3ccc(C)o3)CC2)cc1 (configuration not stated)	10.1%
Cc1cccc(C(=O)N2CCCC2)c1NCC(=O)NC(C)(C#N)C1CC1 (configuration not stated)	-6.8%

SMILES	cytotoxicity at 10 µM
COc1ccc2nc(C3CC3)cc(C(=O)NCCc3nnc[nH]3)c2c1	0.867%
CCS(=O)(=O)NCC(=O)N1CCC(c2cc3ccccc3[nH]2)CC1	-7.79%
CCCNc1nc(CS(=O)(=O)c2ccccc2)cs1	0.939%
CC(O)CN1CCC(CNCCOCC(F)(F)F)CC1 (configuration not stated)	4.91%
CN(C)Cc1nc(C(C)(C)NC(=O)c2cccc3ccccc23)no1	-1.8%
CN(CC(=O)NC(N)=O)CC1(c2ccc(Br)cc2)CC1	0.913%
Cc1ccc(N2CCCC(Nc3nn4cc(C)nc4s3)C2)nn1 (configuration not stated)	-5.78%
COc1ccc2cc(C(=O)NCCNc3ccc(C)nn3)[nH]c2c1	-3.09%
COCCCNC(=O)NCc1nc(C)c(C)o1	10.1%
CC1=NN(c2ccc(C(=O)OCCNC(=O)c3ccncc3)cc2)CC1	-3.62%
c1cncc(CN2CCC(c3n[nH]c(C4CC4)n3)CC2)c1	4.99%
COc1cc(OC)cc(N2CCC(NCc3ccsc3)C2=O)c1 (configuration not stated)	0.347%
Cc1ccc(CC(=O)N2CCC(c3nnc4n3CCC4)CC2)cc1	4.78%
CC(C)CC(C)N(C)Cc1nnc(-c2ccco2)o1 (configuration not stated)	6.07%
Cc1ccccc1CN(Cc1ccccn1)C(=O)CNS(C)(=O)=O	1.48%
CCC(C)(NCC(=O)NC(=O)NC)c1nccs1 (configuration not stated)	7.77%
O=C(NCc1ccccc1CN1CCCC1)Nc1nncs1	6.13%
CC(NC(=O)Nc1ccc(F)c(F)c1)c1nc[nH]n1 (configuration not stated)	0.185%
COCc1nc2cc(NCc3nc(C)cs3)ccc2o1	-2.57%
CN(Cc1ccccc1)C(=O)CCNS(=O)(=O)c1cccnc1	-1.24%
Cc1cc(C)n(-c2ccc(N3CCC4(CC3)OCC(C)O4)nc2)n1 (configuration not stated)	-1.39%
c1cc(CNCc2ccnc(N3CCCC3)c2)c2c(c1)OCO2	3.21%
CCN(CC)c1ncc(CNC2CCc3ncnn3C2)s1 (configuration not stated)	-1.06%

SMILES	cytotoxicity at 10 µM
CCc1ncc2c(n1)CN(C(C(N)=O)c1ccccc1)CC2 (configuration not stated)	-2.35%
CC(C)N(Cc1ccccc1)C(=O)NCCNC(=O)c1cccnc1	-1.66%
O=C(NC1CCCN(c2ccc(OC(F)F)cc2)C1)c1ccon1 (configuration not stated)	-7%
CCn1c(CN(C)C(=O)c2ccc(N(C)C)nc2)nc2ccccc21	0.0894%
CC(C)(C)C(=O)N1CCN(CCOc2cccc(C#N)c2)CC1	3.53%
COc1c(Br)cccc1CCNC(=O)c1ccon1	-2.88%
O=C(NS(=O)(=O)c1cnn(-c2ccccc2F)c1)c1ccoc1	-5.2%
COC(=O)N1CCC(NC(=O)N2CCCC2c2ccsc2)CC1 (configuration not stated)	10.5%
Cc1nn(C)c(C)c1CC(C)NC(=O)NCc1ccn(C(C)C)n1 (configuration not stated)	-1.54%
CC(C)OC(=O)CNC(=O)Nc1ccc(-c2nc(C(C)C)no2)cc1	-5.81%
CC1C(=O)NCCN1CCOc1ccc(C#N)cc1 (configuration not stated)	2.29%
Cn1ccc(NCc2cc3cc(F)ccc3o2)n1	-12.4%
Cc1nn(C)c(C)c1CCC(=O)Nc1cccn(C)c1=O	-1.96%
O=C(Nc1ccc(-c2nnc[nH]2)cc1)C1CCN1Cc1ccccc1 (configuration not stated)	9.73%
O=C(CN1CCCCC1C1OCCO1)Nc1ccc(F)c(F)c1 (configuration not stated)	-3.53%
CN(CC(=O)NCc1ccccn1)CC1CCCN1c1cccnn1 (configuration not stated)	-5.47%
Cc1nc2c(c(C)c1CC(=O)Nc1ccc(Cl)cc1)c(=O)[nH]n2C	-2.85%
CCN(CC1CN(Cc2ncc(C)o2)CCO1)c1cccnn1 (configuration not stated)	-0.343%
CC(O)CN1CCN(C(=O)CN(C)c2cnccn2)CC1 (configuration not stated)	2.53%
Cn1ccnc1CNC(=O)N(CCCO)C1CCCc2ccccc21 (configuration not stated)	-6.19%
O=C(NCCc1nnc2n1CCC2)NC1(c2cccc(F)c2)CC1	3.07%
CCN1CC2(CC1=O)CN(C(C)=O)CCN(C(=O)NC(C)C)C2 (configuration not stated)	8.95%
O=C(C1CC2(CCNCC2)CN1)N1CCN(c2cccc(Cl)c2Cl)CC1 (configuration not stated)	-13.9%

SMILES	cytotoxicity at 10 µM
CNS(=O)(=O)CCNCC1(O)CCCN(CCC2CCCCC2)C1=O (configuration not stated)	0.28%
CSCCC(=O)N1CCC(c2nnc(CN(C)CCO)n2C)CC1	0.583%
CC(=O)Nc1ccc(-c2ccccc2NC(=O)CN)cc1	2.83%
O=C(NCC1CCCO1)c1ccc(S(=O)(=O)NCCc2cn[nH]c2)cc1 (configuration not stated)	5.5%
CC(C)c1cc(C2CCCN2Cc2nc(-c3ccco3)no2)no1 (configuration not stated)	-3.45%
CC(c1cccc(-c2ncccc2F)c1)N(C)C (configuration not stated)	-19.4%
Cc1nccn1CCC1CCCCN1C(=O)c1ccc2nonc2c1 (configuration not stated)	-6.55%
COc1cccc(OC2CN(C(=O)c3sccc3C)C2)c1	2.3%
Cc1ccn(CCNc2ncnc3c2CCN(Cc2ncc[nH]2)CC3)n1	-1.47%
CC(C)Cn1c(=O)n(CCCn2cccn2)c2cc(C(=O)O)cnc21	1.18%
CN(Cc1ccccc1-n1cccn1)c1nc(N)nc2c1CCNCC2	-12.2%
COc1ccc(-n2nc(C)c(C(C)=O)c2C)cc1C(N)=O	-3.41%
O=C1N(CCCc2ccccc2)CCCC12CCN(C(CO)CO)C2 (configuration not stated)	-4.14%
CN(C)C(=O)CN1CCc2onc(-c3ccccc3F)c2C1	2.45%
Cc1cccnc1N1CCN(C(=O)CCc2cn3ccccc3n2)CC1	-6.21%
Cc1ccnc(OCC(=O)N2CCN(c3ncccn3)CC2)n1	-0.849%
CC(C)c1n[nH]c(C2CN(C(=O)c3cc(Cl)c[nH]3)CCO2)n1 (configuration not stated)	-5.64%
CC(C)(C)c1nc(C(C)(C)NC(=O)C2CC(=O)N(CC3CC3)C2)no1 (configuration not stated)	-5.4%
O=C(NCc1nn(-c2ccccc2)c2c1CCC2)NCC1COCCO1 (configuration not stated)	-3.39%
Cc1ccc(NC2CCN(C(=O)c3cncnc3C)CC2)nn1	-3.04%
CC(C)NC(=O)CCNC(=O)Nc1ccc(-n2cncn2)c(F)c1	0.485%
CCc1nnc2n1CCN(C(=O)Cc1nc(-c3ccco3)oc1C)C2	1.19%
O=C(CCCNc1ncccn1)N1CCCC(n2ccnc2)C1 (configuration not stated)	-15.1%

SMILES	cytotoxicity at 10 µM
O=C(c1cscn1)N1CCCC(n2cncn2)C1 (configuration not stated)	0.301%
Cc1nn(C)c(N(C)C)c1CNCc1cccnc1N(C)C	1.84%
O=C(c1cc2cc(F)ccc2[nH]1)N1CCC(Nc2ccc(F)cc2)CC1	-7.36%
O=C(CCOc1cccc(F)c1)N1CCCC(n2cccn2)C1 (configuration not stated)	-14.7%
Cn1ccnc1CN1CCN(CC(O)c2ccc(F)cc2)CC1 (configuration not stated)	-21.8%
O=C(NCCNc1ccc(C(F)(F)F)cn1)c1ccc(Br)cc1	-6.28%
NS(=O)(=O)c1ccc(CC(=O)N2CCCC(n3cccn3)C2)cc1 (configuration not stated)	-0.481%
COc1ccc(CNC(=O)NCc2c(C)cc(C)[nH]c2=O)cc1	-3.22%
Cn1ccnc1N1CCN(C(=O)Cc2ccc(Cl)cc2)CC1	5.73%
CNC(=O)CN1CCOCC2(CCCN(Cc3ccsc3)C2)C1 (configuration not stated)	2.61%
Cn1cc(CN2CCc3c(CNC(=O)C4CC4)cncc3C2)cn1	-5.43%
O=C(N[C@@H]1CN(Cc2cccs2)[C@@H]2CCCO[C@@H]21)c1cscn1	-4.6%
O=C1N(c2ccsc2)CCC12CCCN(Cc1cccnc1)C2 (configuration not stated)	-128%
COc1cc(C(=O)N2CC3(CCNCC3)c3cc(Cl)ccc32)ccn1	52.8%
COCc1nn(C)c2c1CCN(Cc1cnn(C)c1)C2	-4.37%
COCC1CN(S(=O)(=O)N(C)C)Cc2cnn(CC3CCCC3)c21 (configuration not stated)	12.4%
COCC(=O)N1CCC(c2nc3ccc(N4CCCC4)cn3n2)CC1	-15.4%
COc1ncnc2c1CCN(C(=O)NCc1cccnc1)CC2	-133%
CC(C)n1nc(CN2CCOCC2)c2c1CN(Cc1ccsc1)C2	-132%
COc1cc(C2CC(=O)c3c(O)cc(O)cc3O2)ccc1O (configuration not stated)	-0.537%
